VIM-2 inh: blocks Pseudomonas aeruginosa VIM-2 metallo-beta-lactamase. 290,000 tested, 0.89% active. purified VIM-2, nitrocefin hydrolysis, epi-absorbance fluorescence. AID 1527. inhibition, % at 5.6 µM;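 active means inhibition above the mean of all tested compounds plus 3 SD, cutoff set per screening run, cut at about 7.5% in these data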;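 further: red hydrolysis product quenches plate fluorescence so inhibitors raise well fluorescence; 0% = enzyme with DMSO and 100% = DMSO without enzyme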
IMP-1 inhibitor: blocks Pseudomonas aeruginosa IMP-1 metallo-beta-lactamase; 290,000 tested, 0.45% active; inhibition, % at 5.6 µM; purified IMP-1, nitrocefin hydrolysis, epi-absorbance fluorescence;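 active means inhibition above the mean plus 3 SD of all compounds in the same screening run, cut at about 4.5% in these data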;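 further: 0% = IMP-1 with DMSO and 100% = DMSO wells lacking enzyme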
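System: Purified recombinant IMP-1 metallo-beta-lactamase enzyme | Measured by: Fluorescence quenching readout, ex 480/em 530 nm | Replication: Singlicate | Incubation: 15 min preincubation plus 25 min reaction at 25 °C | Evaluation: Percent inhibition from optical density relative to buffer-blank wells | Benchmarks: DMSO with and without IMP-1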
m5-HT2A agonist: activates the mouse 5-HT2A serotonin receptor. CHO-K1 mHTR2A beta-arrestin complementation, luminescence; percent of 30 µM serotonin response. 360,000 tested, 0.66% active. AID 624169. activation, % at 7.6 µM. P35363;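 active means activation above a run cutoff, the mean activation of all tested compounds plus 3 SD, cut at about 14% in these data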;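 further: 0% = plate median of compound wells and 100% = 30 µM serotonin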
dFosB act: enhances mouse delta FosB homodimer DNA binding; P13346; purified delta FosB, TAMRA-CDK5 oligo fluorescence polarization; percent of positive-control signal above neutral wells; activation, % at 25 µM; 340,000 tested, 0.99% active; AID 493131;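 active means mean activation above about 17%, with every replicate also reaching it, limit read from the data, passing the limit was not always enough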
Target sequence (P13346 whole entry, looked up): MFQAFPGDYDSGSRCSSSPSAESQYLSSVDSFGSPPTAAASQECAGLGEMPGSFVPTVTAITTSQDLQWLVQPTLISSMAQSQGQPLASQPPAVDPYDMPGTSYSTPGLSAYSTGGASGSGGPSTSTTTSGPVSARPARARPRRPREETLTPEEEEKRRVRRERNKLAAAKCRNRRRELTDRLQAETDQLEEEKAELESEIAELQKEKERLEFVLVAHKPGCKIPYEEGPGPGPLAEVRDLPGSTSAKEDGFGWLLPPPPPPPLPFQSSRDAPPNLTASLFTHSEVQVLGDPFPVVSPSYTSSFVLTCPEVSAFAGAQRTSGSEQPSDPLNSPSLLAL
Starred values were filed as active, the others as inactive; · = no result shown. Compounds with a hit are over-represented: about 2.5% of the library has one in this group of screens.

SMILES | VIM-2 inh | IMP-1 inhibitor | m5-HT2A agonist | dFosB act
N#Cc1c(NC(=O)CSc2ncnc3sccc23)oc(-c2ccco2)c1-c1ccco1 | 2 | 7.0* | 1 | -13
CC(=O)Nc1ccc(NC(=O)C(C)OC(=O)/C(C#N)=C/c2ccc(N(C)C)cc2)cc1 (stereo not drawn) | · | · | -4 | 36*
COc1ccc(OCC(O)CNC(=O)c2sccc2Cl)cc1 (stereo not drawn) | -3 | 38* | -2 | 3
O=C1NC[C@@H](CCCCN2C[C@H](Cc3ccc(O)cc3)N(CC3CCCCC3)C(=O)C2=O)N(Cc2ccccc2)C1=O | · | · | 2 | ·
O=C(CNC(=O)c1ccccc1)N=Nc1c(O)[nH]c2ccc(Br)cc12 | -4 | -5 | 7 | 46*
Cc1occc1C(=O)N1CCN(C(c2ccccc2)c2ccccc2)CC1 | -2 | -3 | -5 | 1
O=C(O)Cc1sc(NC2CCCCC2)nc1-c1ccc(Cl)cc1 | 0 | 5.3* | -8 | -6
Cc1c(NC(=S)N/N=C\c2ccccc2O)c(=O)n(-c2ccccc2)n1C | 7.8* | -4 | 6 | 0
CCCCCCCCCn1c2c(c(=N)c3c1CCC3)CCC2 | 1 | -2 | -6 | -1
COc1ccccc1Nc1nc(N2CCCC2)nc(N2CCOCC2)n1 | · | · | 2 | -2
Cc1ccc(C)c(NC(=O)C2CC=CCC2C(=O)O)c1 (stereo not drawn) | -1 | -3 | 0 | -2
O=C1c2ccccc2C(=O)N1CCc1c[nH]c2ccccc12 | 3 | -2 | -3 | -5
CC(C)(C)C(=O)Nc1nc2c(s1)CN(Cc1ccccc1)CC2 | -2 | -1 | -1 | 4
CN(C#N)c1nc(Cl)nc(Nc2cccc(Cl)c2)n1 | 9.4* | -5 | -7 | -1
COc1ccc(C(=O)Nn2c(SCC(=O)NC3CCCCC3)nc3ccccc3c2=O)cc1 | 0 | -4 | 0 | -6
CCN(CC)CCCNC(=O)c1ccc2c(Cl)c3c(nc2c1)CCCC3 | 9.3* | -3 | -2 | -32
CN(C)c1ccc(NC(=O)c2sc(SCC(=O)Nc3ccc(Br)cc3)nc2N)cc1 | 1 | 0 | -4 | 28*
Cc1onc(-c2ccccc2Cl)c1C(=O)NNC(=O)c1ccccc1F | -3 | 0 | 1 | -3
O=c1ccc2[n+]([O-])c3ccc(O)cc3oc-2c1 | -3 | -3 | 7 | 40*
Cc1sc(-c2ccccn2)nc1OC(=O)c1ccc(Cl)c(Cl)c1 | -3 | 0 | 0 | 2
O=C(Nc1ccc(F)cc1)C(c1ccncc1)N1CCN(c2cccc(C(F)(F)F)n2)CC1 (stereo not drawn) | · | · | -8 | ·
C[C@@H]1CCCCO[C@@H](CN(C)C(=O)c2ccncc2)[C@@H](C)CN([C@H](C)CO)C(=O)c2cc(NC(=O)Cc3ccccc3)ccc2O1 | · | · | -3 | ·
O=C(COC(=O)c1ccc(Cl)nc1)Nc1ccc(N2CCCCC2)cc1 | · | · | 0 | -9
COc1ccccc1NC(=O)CSc1ccc(-c2ccc(-n3ccnc3)cc2)nn1 | · | · | -2 | -10
O=C(NCc1ccc2[nH]c3c(c2c1)CCCC3)c1ccc(S(=O)(=O)N2CCCC2)cc1 | 12* | 0 | -5 | -11
SMILES | VIM-2 inh | IMP-1 inhibitor | m5-HT2A agonist | dFosB act
c1ccc(-c2ccc3c(c2)c2c4n3CCN=C4CCC2)cc1 | -1 | 5.3* | -9 | -13
CC(=O)Nc1ccc(NC(=O)CCCSc2nc3ccccc3[nH]2)cc1 | -3 | 7.8* | -5 | -1
O=C(Nc1ccc(F)cc1)C1CCCN(S(=O)(=O)c2ccc3[nH]c(=O)ccc3c2)C1 (stereo not drawn) | -1 | -4 | -1 | 18*
CCOc1ccc2nc(NC3=NC(c4ccc(OC)cc4)CC(=O)N3)nc(C)c2c1 (stereo not drawn) | -1 | -2 | 3 | -57
COC(=O)c1cc(OC)c(OC)cc1NC(=O)c1ccco1 | 8.9* | -3 | 1 | -8
Cc1ccc([N+](=O)[O-])cc1NC(=S)NC(=O)C(C)(C)C | 3 | 5.1* | 1 | 6
CC1(N=Cc2cc(Cl)ccc2O)COP(=O)(Nc2ccccc2)OC1 (stereo not drawn) | · | · | 2 | -9
CCOc1ccc(S(=O)(=O)NC(C)C(=O)NCc2cccnc2)cc1 (stereo not drawn) | -1 | -4 | 6 | -4
CC(=O)Nc1ccc(Nc2nc(-c3ccccc3)nc3ccccc23)cc1 | 2 | -1 | -5 | -9
COc1cc(NC(=O)c2cccc(C)c2)ccc1NC(=O)c1cc2ccccc2o1 | -2 | -2 | 1 | 3
NNC(=O)c1ccccc1OCc1ccccc1 | -1 | -4 | -6 | -7
CC1(C(=O)Nc2cccc3cccnc23)CCN1C(=O)Cc1ccc(Cl)cc1Cl (stereo not drawn) | · | · | -2 | ·
N#Cc1c(C(F)(F)F)cc(-c2cccs2)nc1SCc1cccnc1 | -1 | -3 | 17* | -4
CCOc1ccc(NC(=O)CN2C(=O)COc3ccccc32)cc1 | -2 | -1 | 1 | -1
COCCNC(=O)C1(C)CCCN(Cc2ccc(OC)cc2)C1 (stereo not drawn) | · | · | -2 | ·
CCCS(=O)(=O)NC(=O)C1(C)CCCN(C(=O)c2cc(-c3cccs3)oc2C)C1 (stereo not drawn) | · | · | -1 | ·
CCN(C[C@H]1N[C@@](Cc2ccccc2)(C(=O)OC)[C@H]2C(=O)N(C)C(=O)[C@@H]12)C(=O)COc1ccccc1 | · | · | 5 | -5
CCNc1nc(NC(C)C)nc(N(C#N)C(C)C(=O)N(C)C)n1 (stereo not drawn) | -2 | -3 | 2 | -5
O=C1CC(c2cc(Br)ccc2F)c2cc3c(cc2N1)CCC3 (stereo not drawn) | 0 | -2 | -3 | 41*
O=C(Nc1ccccc1)c1ccc(-c2ccc([N+](=O)[O-])cc2)o1 | 2 | 5.0* | 11 | 1
CC(C)c1nnc(NC(=O)CS(=O)(=O)c2ccccc2)s1 | 0 | -4 | 3 | 1
COc1ccc(NC(=O)CSc2nc3n[nH]c(C)c3c(=N)n2-c2ccc(Cl)c(C)c2)cc1OC | -2 | -2 | 6 | 44*
CCN(CC)C(=O)CSc1nc2c(sc(=S)n2-c2ccccc2)c(=O)n1-c1ccc(OC)c(OC)c1 | 0 | 0 | -2 | -15
Cc1ccc(S(=O)(=O)N2CCN(C(=O)COC(=O)c3ccc(Cl)nc3)CC2)c(C)c1 | · | · | 0 | 32*
O=c1c2ccccc2oc2ccc(NCCCN3CCOCC3)cc12 | 9.8* | 0 | -7 | 8
SMILES | VIM-2 inh | IMP-1 inhibitor | m5-HT2A agonist | dFosB act
COc1ccc(-c2nc3c(c(SCC(=O)N4CCOCC4)n2)Cc2c(CO)cnc(C)c2O3)cc1 | 6 | 6.3* | 5 | -13
CCC1=Nc2ccccc2-c2nnc(SC)nc2O1 | 10* | -2 | -1 | 5
O=C(CCCSc1nnc(-c2cccs2)n1CC1CCCO1)c1ccccc1 (stereo not drawn) | 9.7* | -8 | 1 | -15
O=C(NNC(=O)c1ccc(Oc2ccc(C3SCCS3)cc2)o1)c1ccc(Cl)cc1 | -1 | 5.2* | -5 | 0
CCOc1ccc(NC(=O)CN2C(=O)CCSc3ccc(S(=O)(=O)N4CCCC4)cc32)cc1 | -6 | 0 | 9 | 37*
CC(=O)Nc1cc2cc(NS(=O)(=O)c3ccc(C)cc3)ccc2oc1=O | -3 | -3 | 4 | 155*
Cc1nc2cc(N3CCOCC3)c(NC(=O)C3CC3)cc2c(=O)n1Cc1ccccc1 | -2 | -4 | -1 | -3
Cc1ccc(Nc2cc(C)c3c(O)cccc3n2)cc1C | 3 | 0 | -10 | 39*

Assay outcomes from PubChem.
